High-throughput results from PubChem BioAssay.
TAAR1 agonist: human TAAR1 agonism; Q96RJ0; CHO RD-HGA16 TAAR1, Fluo-8 calcium fluorescence; vehicle wells 0%, saturating PEA agonist 100%; activation, % at 3 µM; hit rate 0.99% among 360,000; AID 624467;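 active = activation above the mean activation of all test compounds in the run plus 3 SD, cut at about 38% in these data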
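Test system: RD-HGA16 (CHO) cells co-expressing Gα16 and hTAAR1; dosing: one-point dosing at 3 µM (nominal); timing: 17-24 h seeding, 75 min 37 °C dye, 30 min RT; signal: kinetic Fluo-8 calcium fluorescence; read-out basis: % activation relative to PEA EC100 response; controls: DMSO and PEA EC100; replicates: n 1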
V1R ag counter: counter-screen for oxytocin receptor agonists: human V1a receptor agonists. P37288. CHO-V1R cells, Fluo-8 calcium fluorescence, agonist mode; 0% DMSO, 100% 3 nM vasopressin. activation, % at 3 µM. hit rate 0.25% among 320,000. AID 2797;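 active = activation above the mean activation of all tested compounds plus 3 SD, per screening run, cut at about 20% in these data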;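 also: signal is peak over basal fluorescence ratio across a 100 second FLIPR read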
Target sequence (P37288 whole entry, looked up): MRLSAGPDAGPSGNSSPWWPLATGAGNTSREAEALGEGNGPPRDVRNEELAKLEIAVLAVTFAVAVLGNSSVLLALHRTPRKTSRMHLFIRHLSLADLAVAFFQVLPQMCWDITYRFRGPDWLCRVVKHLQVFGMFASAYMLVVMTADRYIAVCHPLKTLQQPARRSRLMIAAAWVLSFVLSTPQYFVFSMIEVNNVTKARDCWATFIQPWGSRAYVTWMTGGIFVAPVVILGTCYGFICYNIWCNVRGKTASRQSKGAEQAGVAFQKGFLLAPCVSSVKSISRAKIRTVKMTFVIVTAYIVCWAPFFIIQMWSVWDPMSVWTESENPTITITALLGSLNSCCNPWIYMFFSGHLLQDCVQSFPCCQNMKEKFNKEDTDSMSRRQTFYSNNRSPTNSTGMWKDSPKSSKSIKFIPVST
TAAR1 antagonist: human TAAR1 antagonism; Q96RJ0; CHO RD-HGA16 TAAR1, Fluo-8 calcium fluorescence, antagonist; inhibition, % at 3 µM; hit rate 1.5% among 360,000; AID 624466;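 active = inhibition above a per-plate cutoff, the mean inhibition of test compounds on that plate plus 3 SD, cut at about 49% in these data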
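Assay system: CHO-derived RD-HGA16 cells stably expressing human TAAR1 plus Gα16. Timing: 140 s kinetic read after compound, 140 s after agonist. Technique: kinetic Fluo-8 calcium fluorescence measurement. Measure: % inhibition of agonist calcium response.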
OXTR agonist: activates the human oxytocin receptor. P30559. activation, % at 3 µM. hit rate 0.32% among 320,000. CHO-OTR cells, Fluo-8 calcium fluorescence; normalized: DMSO 0%, oxytocin 100%;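 active = activation above the mean of all tested compounds plus 3 SD, cutoff set per screening run, cut at about 20% in these data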;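 also: peak over basal fluorescence ratio from a 100 s FLIPR kinetic read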
OXTR potentiate: potentiators of human oxytocin receptor; CHO-OTR cells, Fluo-8 calcium fluorescence, potentiator mode; 0% = oxytocin EC15, 100% = EC100; activation, % at 3 µM; hit rate 0.061% among 320,000; AID 2445;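 active = activation above that plate's cutoff, the mean activation of tested compounds plus 3 SD, cut at about 6.6% in these data, passing the limit was not always enough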
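test system = CHO-OTR cells, human receptor | compound = single-point 3.0 µM | schedule = 6 min compound pre-incubation at room temperature, 100 s kinetic read | signal = Fluo-8 no-wash calcium dye fluorescence, excitation 470-495 nm, emission 515-575 nm | repeats = single well per compound, singlicate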
A number is an active result. In the library only some 2.3% were active in any assay of this set; here they are far more common.

For COc1cccc(CN2CC(C(=O)N3CCCCCC3)CCC2=O)c1 (stereo not drawn) the results were TAAR1 agonist inactive, V1R ag counter inactive, TAAR1 antagonist inactive, OXTR agonist inactive and OXTR potentiate inactive.
Screening CC(=O)C1=C(C)N(CC(C)C)C(=S)NC1c1cccc(Cl)c1 (stereo not drawn) returned TAAR1 agonist inactive and TAAR1 antagonist inactive.
Screening NS(=O)(=O)c1ccc(CCNC(=O)c2ccc(C#CC3(O)CCCCC3)cc2)cc1 returned TAAR1 agonist inactive, V1R ag counter inactive, TAAR1 antagonist 68, OXTR agonist inactive and OXTR potentiate inactive.
Screening Fc1ccc2[nH]c3c(N4CCc5ccccc5C4)ncnc3c2c1 returned TAAR1 agonist inactive, V1R ag counter inactive, TAAR1 antagonist inactive, OXTR agonist inactive and OXTR potentiate inactive.
CCOC(=O)c1sc(NC(=O)CCN2C(=O)C3CCCCC3C2=O)cc1C (stereo not drawn) was read as TAAR1 agonist inactive, V1R ag counter inactive, TAAR1 antagonist 49, OXTR agonist inactive and OXTR potentiate inactive.
For CCOc1cc(CNCCc2ccc(S(N)(=O)=O)cc2)cc(Cl)c1OCc1ccccc1 the results were V1R ag counter 22, OXTR agonist 37 and OXTR potentiate inactive.
Screening CCN(CC)c1ccc(NC(=O)CSC(=O)c2ccccc2)cc1 returned TAAR1 agonist inactive, V1R ag counter inactive, TAAR1 antagonist inactive, OXTR agonist inactive and OXTR potentiate inactive.
COc1cc(OC)cc(C(=O)NCC(=O)OCC(=O)/C=C2/N(C)c3ccccc3C2(C)C)c1 was read as TAAR1 agonist inactive, V1R ag counter inactive, TAAR1 antagonist inactive, OXTR agonist inactive and OXTR potentiate inactive.
Screening N#Cc1ccccc1S(=O)(=O)N1CCN(c2nc(-c3cccnc3)nc3ccccc23)CC1 returned TAAR1 agonist inactive and TAAR1 antagonist 51.
Screening CCN(C[C@H]1N[C@@](C)(C(=O)OC)[C@H]2C(=O)N(Cc3ccccc3)C(=O)[C@@H]12)C(=O)c1ccc(C(C)(C)C)cc1 returned TAAR1 agonist inactive, V1R ag counter inactive, TAAR1 antagonist 51, OXTR agonist inactive and OXTR potentiate inactive.
Screening CCOc1ccccc1NC(=S)N1CCCCCC1 returned TAAR1 agonist inactive, V1R ag counter inactive, TAAR1 antagonist inactive, OXTR agonist inactive and OXTR potentiate inactive.
CCCOc1cccc(-c2cc(C(=O)N/N=C/c3cccnc3)c3ccccc3n2)c1 was read as TAAR1 agonist inactive and TAAR1 antagonist 53.6.
Screening CCOC(=O)NC(=O)/C(C#N)=C\Nc1sccc1C(=O)OC returned TAAR1 agonist inactive, V1R ag counter 52.6, TAAR1 antagonist inactive, OXTR agonist 56.9 and OXTR potentiate inactive.
For CCc1cc2c(nc1CC)CCCN2C the results were TAAR1 agonist inactive and TAAR1 antagonist inactive.
For CCCc1ccc2c(C)cccc2n1 the results were TAAR1 agonist inactive and TAAR1 antagonist inactive.
Cc1ccc(NC(=O)c2cc(-c3cccc(O)c3)on2)cc1C was read as TAAR1 agonist inactive, V1R ag counter inactive, TAAR1 antagonist 52.2, OXTR agonist inactive and OXTR potentiate inactive.
Screening CCc1sc(-c2c(C#N)c(N)nc3c2CCCCCC3)cc1[N+](=O)[O-] returned TAAR1 agonist 53, V1R ag counter inactive, TAAR1 antagonist inactive, OXTR agonist inactive and OXTR potentiate inactive.
CC(C)(C)OC(=O)NCCCCCNC(=O)c1nc[nH]c1C(=O)NCc1ccc(CNC(=O)OC(C)(C)C)cc1 was read as TAAR1 agonist inactive, V1R ag counter inactive, TAAR1 antagonist 81, OXTR agonist inactive and OXTR potentiate inactive.
Brc1ccc(OCc2ccccc2)c(CNCc2ccncc2)c1 was read as TAAR1 agonist inactive, V1R ag counter inactive, TAAR1 antagonist 70, OXTR agonist inactive and OXTR potentiate inactive.
CC(OC(=O)c1cc(Br)ccc1O)C(=O)Nc1ccc(S(=O)(=O)N2CCCC2)cc1 (stereo not drawn) was read as TAAR1 agonist inactive, V1R ag counter inactive, TAAR1 antagonist 52, OXTR agonist inactive and OXTR potentiate inactive.
For O=C(Cc1ccc(Cl)cc1)Nc1ccc(Br)cc1 the results were TAAR1 agonist 40, V1R ag counter inactive, TAAR1 antagonist inactive, OXTR agonist inactive and OXTR potentiate inactive.
`OC1(c2cccc(C(F)(F)F)c2)CCN(c2ncnc3c2[nH]c2ccc(F)cc23)CC1` gave TAAR1 agonist inactive and TAAR1 antagonist 60.
`Cc1cc(N(CCO)CCO)nc(-n2nc(C)cc2C)n1` gave TAAR1 agonist inactive, V1R ag counter inactive, TAAR1 antagonist inactive, OXTR agonist inactive and OXTR potentiate inactive.
`CC(=NNc1nc2ccccc2s1)c1ncccn1` gave TAAR1 agonist 49 and TAAR1 antagonist 74.
Screening Cc1noc(C)c1S(=O)(=O)N(C)C[C@@H]1OCc2cn(nn2)CCCC(=O)N([C@H](C)CO)C[C@H]1C returned TAAR1 agonist inactive and TAAR1 antagonist inactive.
`O=C(Nc1ccc2nc(-c3cccs3)[nH]c2c1)c1cccs1` gave TAAR1 agonist inactive, V1R ag counter inactive, TAAR1 antagonist inactive, OXTR agonist inactive and OXTR potentiate inactive.
`c1ccc2c(c1)OCC(c1csc3ncnc(N4CCCC4)c13)O2` (stereo not drawn) gave TAAR1 agonist inactive, V1R ag counter inactive, TAAR1 antagonist inactive, OXTR agonist inactive and OXTR potentiate inactive.
COc1ccccc1NC(=O)Nc1nc(CC(=O)Nc2cccc(F)c2)cs1 was read as TAAR1 agonist inactive, V1R ag counter inactive, TAAR1 antagonist inactive, OXTR agonist inactive and OXTR potentiate inactive.
For COc1cc(/C=C(\C#N)c2nc3ccccc3[nH]2)cc(OC)c1O the results were TAAR1 agonist inactive, V1R ag counter 28.9, TAAR1 antagonist inactive, OXTR agonist 27.6 and OXTR potentiate inactive.
For N#CCC(=O)Nc1ccc(C(=O)OCC(=O)c2c[nH]c3ccccc23)cc1 the results were TAAR1 agonist 43.2, V1R ag counter inactive, TAAR1 antagonist inactive, OXTR agonist inactive and OXTR potentiate inactive.
Screening Cc1ccccc1C(=O)Nc1ccc2c(c1)CCCN2C(=O)c1cccs1 returned TAAR1 agonist inactive, V1R ag counter inactive, TAAR1 antagonist inactive, OXTR agonist inactive and OXTR potentiate inactive.
